This is a sample that favours compounds with a hit; in the whole collection about 3.9% have one here.
TAAR1 antagonist – antagonists of human TAAR1. Q96RJ0. inhibition, % at 3 µM. CHO RD-HGA16 TAAR1, Fluo-8 calcium fluorescence, antagonist. 1.5% of 360,000 active;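 active = inhibition above a per-plate cutoff, the mean inhibition of test compounds on that plate plus 3 SD, cut at about 49% in these data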
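Test system – hTAAR1-expressing CHO RD-HGA16 cells, Gα16-coupled · Also added – β-PEA at EC80 concentration, post-compound challenge · Compound – 3 µM, single point · Incubation – dye loading 75 min at 37 °C, then 30 min room temperature · Measured by – Fluo-8 intracellular calcium dye fluorescence, real-time kinetic reads · Benchmarks – vehicle and agonist controls · Replicates – singlicate, one well per test compound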
CHRM1 antagonist – blocks human M1 muscarinic receptor. P11229. inhibition, % at 3 µM. CHO-K1 hM1, Fluo-8 calcium fluorescence, ACh EC80 antagonist. 1.3% of 360,000 active;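 active = percent inhibition above its own plate's cutoff, namely the mean of that plate's compound wells plus 3 SD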;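 also: peak over basal fluorescence ratio during 140 s after agonist addition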
Target sequence (P11229 whole entry, looked up): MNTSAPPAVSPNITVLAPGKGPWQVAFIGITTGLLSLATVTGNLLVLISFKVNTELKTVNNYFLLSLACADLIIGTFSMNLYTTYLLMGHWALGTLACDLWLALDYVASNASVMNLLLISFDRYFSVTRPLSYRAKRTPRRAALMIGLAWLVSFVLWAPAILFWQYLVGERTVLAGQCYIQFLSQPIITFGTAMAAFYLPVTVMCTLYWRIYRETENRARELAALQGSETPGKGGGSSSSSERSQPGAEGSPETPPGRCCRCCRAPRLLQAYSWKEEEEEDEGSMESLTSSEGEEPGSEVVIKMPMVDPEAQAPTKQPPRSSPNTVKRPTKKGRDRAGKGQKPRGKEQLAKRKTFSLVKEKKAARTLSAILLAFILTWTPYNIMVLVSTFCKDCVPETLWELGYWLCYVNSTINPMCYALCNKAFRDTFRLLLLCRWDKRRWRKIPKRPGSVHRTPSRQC
m5-HT2A agonist – mouse HTR2A agonism via beta-arrestin recruitment. 0.66% of 360,000 active. AID 624169. activation, % at 7.6 µM. P35363. CHO-K1 mHTR2A beta-arrestin complementation, luminescence; percent of 30 µM serotonin response;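 active = activation above a run cutoff, the mean activation of all tested compounds plus 3 SD, cut at about 14% in these data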
TAAR1 ag – agonists of human TAAR1. CHO RD-HGA16 TAAR1, Fluo-8 calcium fluorescence; vehicle wells 0%, saturating PEA agonist 100%. activation, % at 3 µM. 0.99% of 360,000 active;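 active = activation above the mean activation of all test compounds in the run plus 3 SD, cut at about 38% in these data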
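Repeats: no replicates (n 1) | Material: CHO-derived RD-HGA16 cells with stable Gα16 and human TAAR1 | Technique: Kinetic Fluo-8 calcium fluorescence | Schedule: 17-24 h seeding, 75 min 37 °C dye, 30 min RT | Evaluation: % activation from peak over basal fluorescence ratio, DMSO-to-PEA scaled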
M1 PAM – positive allosteric modulators of human M1 muscarinic receptor. 0.088% of 360,000 active. activation, % at 3 µM. P11229. CHO-K1 hM1, Fluo-8 calcium fluorescence, ACh EC20; 0% = ACh EC20, 100% = maximal ACh; in the data active = activation above about 19%, passing the limit was not always enough
M1 ag – activates human CHRM1 receptor | activation, % at 3 µM | P11229 | 0.33% of 360,000 active | CHO-K1 hM1, Fluo-8 calcium fluorescence, agonist mode; 0% DMSO, 100% acetylcholine EC100;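 active = activation above the run's mean compound activation plus 3 SD, cut at about 16% in these data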;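 also: peak over basal fluorescence ratio within a 140 s kinetic read after compound addition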
TAAR1 ag conf – confirmation of human TAAR1 agonists. shares compounds with TAAR1 ag. CHO RD-HGA16 TAAR1, Fluo-8 calcium fluorescence; scaled: DMSO 0%, maximal phenethylamine 100%. activation, % at 3 µM. 82% of 2,400 active. AID 651783;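 active = activation above a cutoff set at the run's mean compound activation plus 3 SD, cut at about 39% in these data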
Ga16 ag counter – counter-screen for TAAR1 agonists: nonselective agonists in parental cells; shares compounds with TAAR1 ag; AID 651787; 50% of 2,400 active; CHO-Ga16 parental, Fluo-8 calcium fluorescence; normalized to maximal ATP response, DMSO zero; activation, % at 3 µM;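 active = activation above the run cutoff, the mean activation over all tested wells plus 3 SD, cut at about 12% in these data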
TAAR1 desensitize – human TAAR1 agonist that also desensitizes the receptor. shares compounds with TAAR1 ag. CHO RD-HGA16 hTAAR1, Fluo-8 calcium, beta-PEA response inhibition. inhibition, % at 3 µM. 46% of 2,400 active;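 active = inhibition above the run cutoff, the mean inhibition of all test compounds plus 3 SD, cut at about 49% in these data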;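 also: beta-PEA stimulus applied at its EC80; loss of beta-PEA calcium signal after compound pretreatment read as receptor desensitization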
Ga16 nonsel ant – nonselective Ga16 antagonism, counter-screen; AID 651952; 39% of 2,400 active; shares compounds with TAAR1 ag; CHO-Ga16 ATP-induced calcium, Fluo-8 fluorescence; inhibition, % at 3 µM;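 active = inhibition above the plate's mean compound inhibition plus 3 SD, computed per plate, cut at about 22% in these data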
Hits are given with their value; n = inactive; x = no result given.

SMILES	TAAR1 antagonist	CHRM1 antagonist	m5-HT2A agonist	TAAR1 ag	M1 PAM	M1 ag	TAAR1 ag conf	Ga16 ag counter	TAAR1 desensitize	Ga16 nonsel ant
COc1ccc(N2CCN(C(=O)CN3C(=O)NC(C)(c4ccc5ccccc5c4)C3=O)CC2)cc1 (configuration not stated)	n	n	n	n	n	n	x	x	x	x
C[C@H]1CN=C(N(C)C)N1CC1CCCC1	n	n	n	n	n	n	x	x	x	x
COc1ccc(C(CCN2CCCCC2)c2c(OC)cc(OC)c3c(-c4ccccc4)cc(=O)oc23)cc1 (configuration not stated)	n	n	n	68	n	n	66	42	53	48
O=C(N[C@H](C(=O)N1CCC[C@H]1C(=O)NCc1ccccc1)c1ccccc1)C1CCCC1	n	x	x	n	x	x	x	x	x	x
CCOC(=O)c1cnn(-c2nc(SC)nc3sc4c(c23)CCCC4)c1N	84	n	n	85	n	n	n	15	n	40
CCOc1ccc(NS(=O)(=O)c2ccc(C(=O)NCC3(N(C)C)CCCCC3)cc2)cc1	n	n	n	66	n	n	n	n	n	27
CC(C)C(=O)Nc1ccc(NC(=O)c2cc3ccccc3o2)cc1	n	n	n	54	n	n	45	21	49	28
Cc1ccc(-n2nnc3c(=O)n(CC(=O)NCc4ccccc4)cnc32)cc1	n	n	n	42	n	n	n	n	n	n
c1ccc(CC2=NCCN2)cc1	63	n	n	75	n	n	92	n	76	n
N#Cc1c(NCCN)nc(-c2ccccc2)c2c1CCCC2	n	n	n	54	n	n	38	n	n	n
Cc1nc2ccccc2c2oc(C(=O)N3CCC(C)CC3)cc12	n	n	n	n	n	n	x	x	x	x
Cc1oc(-c2ccccc2Cl)nc1CS(=O)(=O)CC(=O)NCCc1ccccc1	50	n	n	72	n	n	85	n	72	n
COc1ccc(CN2CCNC(=O)C2CC(=O)N2CCc3ccccc3C2)c(OC)c1 (configuration not stated)	n	n	n	n	n	n	x	x	x	x
Cc1ccc(C)c(C(O)c2ncc(-c3cccc(C(F)(F)F)c3)[nH]2)c1 (configuration not stated)	65.7	n	n	66.3	n	n	58.1	45.4	n	33.1
O=C(COc1ccc(F)cc1)NNC(=O)c1cc2ccccc2oc1=O	x	n	n	x	n	n	x	n	x	n
O=C(N/N=C/c1ccc(O)cc1)c1ccc(COc2cc(Cl)ccc2Cl)o1	76	n	n	93	n	36	98	69	87	59
CSc1cccc(NC(=O)c2ccc(CN3CCc4ccccc4C3)cc2)c1	n	n	n	n	n	n	x	x	x	x
NC(=S)Nc1cccc(O)c1	n	n	n	n	n	n	x	x	x	x
COc1cccc(CNCCc2c[nH]c3ccccc23)c1OCc1ccc(F)cc1	n	n	n	n	n	n	x	x	x	x
Cc1ccc2cc(CN(C(=O)c3ccco3)c3ccccc3C)c(=O)[nH]c2c1	n	n	n	n	n	n	x	x	x	x
CN1CCN(c2ccc(NC(=O)CSc3ccccc3)cc2F)CC1	n	n	n	57	n	n	71	n	n	n
Cc1cc(C)cc(OCC(=O)Nc2ccc3c4c(cccc24)CC3)c1	81	n	n	102	n	n	n	n	n	n
CC(Oc1ccc(Br)cc1)C(=O)Nc1ccc(S(=O)(=O)NC2=NCCCCC2)cc1 (configuration not stated)	71.5	n	n	95.1	n	28.8	119.4	78.2	80.7	46.8
O=C(C(=O)N1CCC(CNS(=O)(=O)c2ccc(C(F)(F)F)cc2)CC1)c1cc2ccccc2o1	n	x	x	n	x	x	x	x	x	x
Cc1nc2ccc(Cl)cc2c(-c2ccccc2Cl)c1CC(=O)O	n	n	n	n	n	n	x	x	x	x
SMILES	TAAR1 antagonist	CHRM1 antagonist	m5-HT2A agonist	TAAR1 ag	M1 PAM	M1 ag	TAAR1 ag conf	Ga16 ag counter	TAAR1 desensitize	Ga16 nonsel ant
O=S(=O)(CS(=O)(=O)c1ccc(Cl)cc1)c1ccc(Cl)cc1	n	n	n	n	n	n	x	x	x	x
O=C(Nc1cccc(Cl)c1)NC1CC2CCC1C2 (configuration not stated)	n	n	n	n	n	n	x	x	x	x
COC(=O)[C@]12C[C@H](CC(=O)NCc3cccc4ccccc34)C(=O)N(Cc3ccccc3)C1=C[C@H](C(C)(C)C)O[C@@H]2C	n	x	x	n	x	x	x	x	x	x
CCN(CC)S(=O)(=O)c1ccc(NC(=O)COC(=O)c2ccc(NC(=O)CC#N)cc2)cc1	n	n	n	n	n	n	x	x	x	x
CCCOc1cc(NCc2ccccc2)c2ncn(C(C)C)c2c1	n	n	n	61.1	n	n	41.1	17.8	n	n
CCOC(=O)c1c(C)[nH]c(C)c1S(=O)(=O)N1c2ccccc2CC1C (configuration not stated)	n	n	n	48.7	n	n	n	n	n	n
O=C(CSc1nc(-c2ccccc2)nc2ccc(F)cc12)Nc1ccc(C(=O)O)cc1	n	n	n	n	n	n	x	x	x	x
c1cc2c(cc1C1CCCCC1)c1c3n2CCN=C3CCC1	n	n	n	66	n	n	59	24	n	n
CCCC(O)(CCN1CCCCC1)c1ccc(OCC)cc1 (configuration not stated)	n	n	n	n	n	n	x	x	x	x
O=C(CC(=O)c1ccccc1)Nc1cccnc1	n	n	n	n	n	n	x	x	x	x
Cc1cc2c(c(=O)n1Cc1ccc3c(c1)OCO3)C(c1cccnc1)C(C#N)=C(N)O2 (configuration not stated)	n	n	n	n	n	n	x	x	x	x
CCn1c(=O)c2[nH]c(SC)nc2n(CC)c1=O	n	n	n	n	n	n	x	x	x	x
CCCOc1ccc(C(=O)NNC(=S)NC(=O)c2cc(-c3ccc(Cl)cc3)nc3ccccc23)cc1	85	n	n	62	n	n	105	78	103	94

Source: PubChem
